According to ChEMBL document CHEMBL2417552, “Screen of pseudopeptidic inhibitors of human sirtuins 1-3: two lead compounds with antiproliferative effects in cancer cells” (J Med Chem, 2013):
Active and inactive are the calls of the source. No cut-off for these calls is given here.

Key:
[1] = Cytotoxicity against human SH-SY5Y cells at 20 uM by LDH assay; format: cell-based
[2] = biological target: T1, NAD-dependent protein deacetylase sirtuin-1 (Homo sapiens, UniProt Q96EB6); assay: Inhibition of human recombinant GST-tagged SIRT1 using KI177 as substrate preincubated for 5 mins followed by enzyme addition measured after 1 hr by fluorescence assay
T1 sequence (Q96EB6 whole entry): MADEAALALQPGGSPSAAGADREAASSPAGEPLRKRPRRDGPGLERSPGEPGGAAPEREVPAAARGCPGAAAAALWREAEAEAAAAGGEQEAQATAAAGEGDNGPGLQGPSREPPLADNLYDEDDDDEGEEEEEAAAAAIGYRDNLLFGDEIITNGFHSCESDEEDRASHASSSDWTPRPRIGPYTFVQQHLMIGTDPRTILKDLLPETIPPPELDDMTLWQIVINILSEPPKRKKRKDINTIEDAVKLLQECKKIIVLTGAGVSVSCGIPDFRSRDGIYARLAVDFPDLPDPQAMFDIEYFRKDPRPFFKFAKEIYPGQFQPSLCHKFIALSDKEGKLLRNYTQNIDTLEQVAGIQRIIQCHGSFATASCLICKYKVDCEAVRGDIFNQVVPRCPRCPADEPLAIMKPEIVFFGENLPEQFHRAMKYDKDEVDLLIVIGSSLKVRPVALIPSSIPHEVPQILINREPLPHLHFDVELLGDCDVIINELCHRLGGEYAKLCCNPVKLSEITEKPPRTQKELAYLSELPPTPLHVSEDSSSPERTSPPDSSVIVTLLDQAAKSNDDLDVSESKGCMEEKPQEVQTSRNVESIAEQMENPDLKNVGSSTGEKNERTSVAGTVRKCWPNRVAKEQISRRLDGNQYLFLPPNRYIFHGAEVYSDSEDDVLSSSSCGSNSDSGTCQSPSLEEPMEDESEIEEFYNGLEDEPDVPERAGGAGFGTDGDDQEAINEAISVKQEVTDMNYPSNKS
Procedure, shortened: (§1)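 Fluor de Lys deacetylation assay. […] Mix preincubated 5 min at room temperature, started with enzyme, run 1 h at 37°C. Developer with 2 mM nicotinamide then added for 45 min at 37°C before fluorescence reading.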

[3] = biological target: T2, NAD-dependent protein deacetylase sirtuin-1 (Homo sapiens) (UniProt Q96EB6); assay: Inhibition of SIRT1 in etoposide-induced human MCF7 cells assessed as increase in p53 acetylation at Lys382 at 50 uM after 5 hrs by Western blotting analysis; format: cell-based
T2 sequence (whole entry): T1 sequence (Q96EB6 whole entry)
Procedure, shortened: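 MCF-7 cells seeded 24 h ahead, then given 50 μM compound and 100 μM etoposide together for 5 h before harvest. Acetylated p53 detected by Western blot; run once per compound.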

[4] = Cytotoxicity against human ARPE19 cells at 20 uM by LDH assay; format: cell-based; settings: arpe-19, 20 µM
[5] = tested on: MCF7; assay: Cytotoxicity against human MCF7 cells at 50 uM by LDH assay; format: functional, cell-based
[6] = biological target: T3, NAD-dependent protein deacetylase sirtuin-3, mitochondrial (Homo sapiens, UniProt Q9NTG7); assay: Inhibition of human recombinant His-tagged SIRT3 using KI179 as substrate preincubated for 5 mins followed by enzyme addition measured after 1 hr by fluorescence assay
T3 sequence (Q9NTG7 whole entry): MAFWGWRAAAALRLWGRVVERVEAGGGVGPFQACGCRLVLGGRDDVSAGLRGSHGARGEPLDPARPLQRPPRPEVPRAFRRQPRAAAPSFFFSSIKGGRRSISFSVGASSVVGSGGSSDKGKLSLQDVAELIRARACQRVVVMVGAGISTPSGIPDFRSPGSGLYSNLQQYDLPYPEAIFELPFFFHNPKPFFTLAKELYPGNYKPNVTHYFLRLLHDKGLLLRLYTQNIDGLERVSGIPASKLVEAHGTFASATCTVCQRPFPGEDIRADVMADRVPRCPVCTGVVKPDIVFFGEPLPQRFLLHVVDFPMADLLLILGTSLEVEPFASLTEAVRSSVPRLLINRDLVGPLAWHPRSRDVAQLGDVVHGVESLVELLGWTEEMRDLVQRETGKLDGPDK

[7] = tested on: MCF7; assay: Growth inhibition of human MCF7 cells up to 200 uM after 72 hrs by sulforhodamine B assay
[8] = biological target: T2, NAD-dependent protein deacetylase sirtuin-1 (Homo sapiens); assay: Inhibition of SIRT1 in etoposide-induced human SH-SY5Y cells assessed as increase in p53 acetylation at Lys382 at 20 uM after 5 hrs by Western blotting analysis; format: cell-based
Procedure, shortened: (§2)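 ARPE-19 or SH-SY5Y cells seeded 24 h ahead, then given 20 μM compound and 100 μM etoposide together for 5 h before harvest. Acetylated p53 detected by Western blot. Mean ± SEM of 2 independent experiments.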

[9] = biological target: T2, NAD-dependent protein deacetylase sirtuin-1 (Homo sapiens); assay: Inhibition of SIRT1 in etoposide-induced human ARPE19 cells assessed as increase in p53 acetylation at Lys382 at 20 uM after 5 hrs by Western blotting analysis; format: cell-based; procedure, shortened: as §2
[10] = biological target: T4, NAD-dependent protein deacetylase sirtuin-2 (Homo sapiens, UniProt Q8IXJ6); assay: Inhibition of human recombinant GST-tagged SIRT2 using KI179 as substrate preincubated for 5 mins followed by enzyme addition measured after 1 hr by fluorescence assay; procedure, shortened: as §1
T4 sequence (Q8IXJ6 whole entry): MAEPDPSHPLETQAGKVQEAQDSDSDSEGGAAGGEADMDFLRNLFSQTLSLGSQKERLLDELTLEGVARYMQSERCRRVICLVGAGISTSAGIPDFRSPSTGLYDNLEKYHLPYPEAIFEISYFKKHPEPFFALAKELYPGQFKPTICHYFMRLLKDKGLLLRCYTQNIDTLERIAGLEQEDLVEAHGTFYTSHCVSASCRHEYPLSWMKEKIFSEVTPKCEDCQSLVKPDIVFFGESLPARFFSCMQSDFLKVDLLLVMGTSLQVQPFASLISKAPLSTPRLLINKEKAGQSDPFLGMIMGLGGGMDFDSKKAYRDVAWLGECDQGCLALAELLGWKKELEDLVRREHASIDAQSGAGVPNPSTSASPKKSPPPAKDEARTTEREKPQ

[11] = biological target: T5, NAD-dependent protein deacetylase sirtuin-2 (Homo sapiens) (UniProt Q8IXJ6); assay: Inhibition of human recombinant GST-tagged SIRT2 using KI179 as substrate at 50 uM preincubated for 5 mins followed by enzyme addition measured after 1 hr by fluorescence assay relative to control
T5 sequence (whole entry): T4 sequence (Q8IXJ6 whole entry)
Procedure, shortened: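 Recombinant GST-SIRT2, Fluor de Lys assay in SIRT assay buffer. Acetylated peptide KI179 at 0.7 Km (Km 198 µM) and NAD+ at 0.9 Km (reported Km 547 µM). Buffer, substrate, NAD+ and compound in DMSO preincubated 5 min at room temperature. Enzyme added to start; 1 h at 37 °C. Developer with 2 mM nicotinamide added; 45 min at 37 °C; fluorescence read. Mean ± SD, ≥3 experiments.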

[12] = biological target: T6, NAD-dependent protein deacetylase sirtuin-3, mitochondrial (Homo sapiens) (UniProt Q9NTG7); settings: at 50 µM
T6 sequence (whole entry): T3 sequence (Q9NTG7 whole entry)

[13] = tested on: A549; assay: Growth inhibition of human A549 cells up to 200 uM after 48 hrs by sulforhodamine B assay; format: functional, cell-based
[14] = biological target: T2, NAD-dependent protein deacetylase sirtuin-1 (Homo sapiens); settings: at 50 µM
[15] = tested on: MCF7; assay: Effect on alpha-tubulin acetylation in human MCF7 cells at 50 uM after 6 to 18 hrs by Western blotting analysis; format: functional, cell-based
Procedure, shortened: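 MCF-7 cells seeded 24 h ahead, treated for 6 or 18 h, then lysed in M-PER. Lysates run on SDS-PAGE, transferred to nitrocellulose and probed with mouse monoclonal anti-acetylated α-tubulin and anti-total α-tubulin. Detection with peroxidase anti-mouse secondary and ECL Plus.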

[16] = tested on: A549; assay: Growth inhibition of human A549 cells at >= 50 uM after 48 hrs by sulforhodamine B assay; format: functional, cell-based
[17] = tested on: A549; assay: Cell cycle arrest in human A549 cells assessed as accumulation at G2 phase at 100 uM after 18 hrs by propidium iodide staining-based FACS flow cytometric analysis (reference value: 19.4%); format: functional
[18] = tested on: A549; assay: Cell cycle arrest in human A549 cells assessed as accumulation at G1 phase at 100 uM after 18 hrs by propidium iodide staining-based FACS flow cytometric analysis (reference value: 62.3%); format: functional
[19] = tested on: MCF7; assay: Cell cycle arrest in human MCF7 cells assessed as accumulation at G2 phase at 100 uM after 18 hrs by propidium iodide staining-based FACS flow cytometric analysis (reference value: 14.7%); format: functional
[20] = tested on: A549; assay: Cell cycle arrest in human A549 cells assessed as accumulation at S phase at 100 uM after 18 hrs by propidium iodide staining-based FACS flow cytometric analysis (reference value: 17.8%); format: functional
[21] = tested on: MCF7; assay: Growth inhibition of human MCF7 cells at >= 50 uM after 72 hrs by sulforhodamine B assay
[22] = tested on: A549; assay: Cytotoxicity against human A549 cells assessed as cell death at 100 uM after 18 hrs by propidium iodide staining-based FACS flow cytometric analysis; format: functional
[23] = tested on: MCF7; assay: Cell cycle arrest in human MCF7 cells assessed as accumulation at G1 phase at 100 uM after 18 hrs by propidium iodide staining-based FACS flow cytometric analysis (reference value: 67.6%); format: functional
[24] = tested on: MCF7; assay: Cell cycle arrest in human MCF7 cells assessed as accumulation at S phase at 100 uM after 18 hrs by propidium iodide staining-based FACS flow cytometric analysis (reference value: 12.6%); format: functional
[25] = tested on: MCF7; assay: Cytotoxicity against human MCF7 cells assessed as cell death at 100 uM after 18 hrs by propidium iodide staining-based FACS flow cytometric analysis; format: functional

SMILES	Activity [1]	IC50 [2] [µM]	inhibition [3]	Activity [4]	Activity [5]	inhibition [8]	inhibition [9]	IC50 [10] [µM]	inhibition [11] [%]	inhibition [14] [%]	Activity [15]	also measured
CC(=S)NCCCC[C@H](NC(=O)[C@@H]1C[C@@H](O)CN1C(=O)OCc1ccccc1)C(=O)NCC(=O)c1ccccc1	Non-toxic	0.24	Active	Non-toxic	inactive	Active	Active	1.8	96	99	inactive	IC50 [6]: 3.89 µM; growth inhibition (GI) [7]: inactive; inhibition [12]: 90%; growth inhibition (GI) [13]: inactive
COc1ccc2[nH]cc(CCNC(=O)[C@H](CCCCNC(C)=S)NC(=O)OCc3ccccc3)c2c1	Non-toxic	5.98	Active	Non-toxic	inactive	Active	Active	25.8	66	88	inactive	growth inhibition (GI) [16]: Active; Activity [17]: 9.9%; Activity [18]: 85.7%; Activity [19]: 13.2%; Activity [20]: 3%; growth inhibition (GI) [21]: Active; Activity [22]: inactive; Activity [23]: 77.4%; Activity [24]: 5.7%; Activity [25]: inactive
